From PMC3944088 (ACS chemical biology, 2013)
Values belong to the compound of their own block, whether it stands above or below them.

Assays:
GSK3α = GSK3α (Homo sapiens, UniProt P49840); test: In vitro kinase inhibition assay GSK3α; format: biochemical; details: Millipore and Reaction Biology platforms
[1] = tested on: A549, H23 and H1648 NSCLC cell lines; test: Dose-response inhibition of cellular viability in NSCLC cell lines; format: cell-based; details: for activity in inhibition of cellular viability (dose-response): A549, H23, H1648 NSCLC cell lines
Procedure, shortened: (§1)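 Viability read by ATP-based luminescence (CellTiter-Glo) after exposure of lung cancer cell lines to the test compound. For the GSK3 comparison in A549 cells, the known pan-GSK3 inhibitors BIO and LiCl were run alongside. Enantiomers were compared in A549 and H1648 cells.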

GSK3β = GSK3β (Homo sapiens, UniProt P49841); test: In vitro kinase inhibition assay GSK3β; format: biochemical; details: Millipore and Reaction Biology platforms
c-MET [2] = biological target: T1, c-MET (Homo sapiens, UniProt P08581); details: reported ref 8, 17; cited from earlier work
[3] = tested on: panel of 24 KRAS-mutant and wild-type lung cancer cell lines; test: Cell viability screen across a panel of 24 lung cancer cell lines; format: cell-based; details: 0.5 and 2.5 μM
Procedure, shortened: as §1

A549 cells [4] = test: Apoptosis by PARP-1 cleavage in A549 cells; format: cell-based
Procedure, shortened: (§2)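 A549 cells were treated with the test compound or the reference pan-GSK3 inhibitor BIO (concentrations in μM), then lysates were immunoblotted for PARP-1 cleavage and total c-MET. In parallel, GSK3α and GSK3β were knocked down by siRNA, each alone, both combined, or with one siRNA targeting both, against a non-targeting control. These cells were blotted 72 hours post-transfection.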

A549 NSCLC cells = test: Cell viability of A549 NSCLC cells with GSK3 inhibitors; format: cell-based
Procedure, shortened: as §1

c-MET [5] = test: Total c-MET levels in A549 cells; format: cell-based
Procedure, shortened: as §2

β-catenin = test: Total β-catenin levels in A549 cells; format: cell-based; details: A549 cells after treatment
[6] = tested on: MV-4–11 and RS4;11 MLL-rearranged leukemia cells; test: β-catenin stabilisation and cell cycle in MLL-rearranged leukemia cells; format: cell-based
c-MET [7] = biological target: T1, c-MET; test: c-MET autophosphorylation in A549 cells; format: cell-based; details: 30 minute treatment, 250 nM for crizotinib, PHA-665752, PF-04217903
A549 cells [8] = test: Cell cycle analysis in A549 cells; format: cell-based
[9] = tested on: RS4;11 MLL-rearranged leukemia cells; test: Viability of RS4; format: cell-based; details: RS4;11 cells
c-MET [10] = biological target: T1, c-MET; test: In vitro kinase inhibition c-MET; format: biochemical
[11] = tested on: MV-4–11 MLL-rearranged leukemia cells; test: Viability of MV-4–11 MLL-rearranged leukemia cells; format: cell-based; details: MV-4–11 cells

T1 sequence (P08581 25-1390): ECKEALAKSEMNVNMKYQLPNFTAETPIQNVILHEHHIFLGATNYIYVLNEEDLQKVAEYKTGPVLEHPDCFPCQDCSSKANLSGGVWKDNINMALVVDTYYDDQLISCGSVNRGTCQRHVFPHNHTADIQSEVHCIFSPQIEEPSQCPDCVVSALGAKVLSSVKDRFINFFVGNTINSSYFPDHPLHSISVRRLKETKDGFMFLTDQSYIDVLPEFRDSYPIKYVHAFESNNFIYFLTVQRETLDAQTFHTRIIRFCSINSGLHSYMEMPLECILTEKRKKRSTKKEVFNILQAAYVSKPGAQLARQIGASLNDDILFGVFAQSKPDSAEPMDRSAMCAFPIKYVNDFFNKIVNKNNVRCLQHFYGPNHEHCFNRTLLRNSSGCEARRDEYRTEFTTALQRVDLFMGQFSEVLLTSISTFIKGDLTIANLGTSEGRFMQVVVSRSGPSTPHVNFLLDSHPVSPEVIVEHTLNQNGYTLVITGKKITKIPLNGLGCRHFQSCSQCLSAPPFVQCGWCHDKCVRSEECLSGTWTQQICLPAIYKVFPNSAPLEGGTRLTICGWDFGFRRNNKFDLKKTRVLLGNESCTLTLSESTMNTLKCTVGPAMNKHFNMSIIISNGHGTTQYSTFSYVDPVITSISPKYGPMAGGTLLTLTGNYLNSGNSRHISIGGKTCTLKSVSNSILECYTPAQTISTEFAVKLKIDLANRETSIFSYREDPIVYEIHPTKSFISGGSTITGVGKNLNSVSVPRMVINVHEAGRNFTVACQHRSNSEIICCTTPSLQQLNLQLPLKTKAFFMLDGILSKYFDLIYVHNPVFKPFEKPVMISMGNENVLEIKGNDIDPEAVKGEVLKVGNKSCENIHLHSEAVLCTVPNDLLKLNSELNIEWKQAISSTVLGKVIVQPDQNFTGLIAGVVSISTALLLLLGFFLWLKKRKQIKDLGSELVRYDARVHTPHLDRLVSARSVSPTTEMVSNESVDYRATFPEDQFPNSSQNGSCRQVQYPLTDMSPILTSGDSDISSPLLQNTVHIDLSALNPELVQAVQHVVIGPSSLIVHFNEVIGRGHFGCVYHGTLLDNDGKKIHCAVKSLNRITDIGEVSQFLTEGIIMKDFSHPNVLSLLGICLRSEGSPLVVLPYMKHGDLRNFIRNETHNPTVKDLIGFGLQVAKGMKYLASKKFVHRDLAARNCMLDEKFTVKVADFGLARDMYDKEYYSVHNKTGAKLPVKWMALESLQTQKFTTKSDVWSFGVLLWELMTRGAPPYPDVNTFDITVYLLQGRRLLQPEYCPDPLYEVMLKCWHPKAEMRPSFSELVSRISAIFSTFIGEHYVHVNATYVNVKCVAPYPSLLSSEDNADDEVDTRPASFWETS
GSK3α, sequence (P49840 whole entry): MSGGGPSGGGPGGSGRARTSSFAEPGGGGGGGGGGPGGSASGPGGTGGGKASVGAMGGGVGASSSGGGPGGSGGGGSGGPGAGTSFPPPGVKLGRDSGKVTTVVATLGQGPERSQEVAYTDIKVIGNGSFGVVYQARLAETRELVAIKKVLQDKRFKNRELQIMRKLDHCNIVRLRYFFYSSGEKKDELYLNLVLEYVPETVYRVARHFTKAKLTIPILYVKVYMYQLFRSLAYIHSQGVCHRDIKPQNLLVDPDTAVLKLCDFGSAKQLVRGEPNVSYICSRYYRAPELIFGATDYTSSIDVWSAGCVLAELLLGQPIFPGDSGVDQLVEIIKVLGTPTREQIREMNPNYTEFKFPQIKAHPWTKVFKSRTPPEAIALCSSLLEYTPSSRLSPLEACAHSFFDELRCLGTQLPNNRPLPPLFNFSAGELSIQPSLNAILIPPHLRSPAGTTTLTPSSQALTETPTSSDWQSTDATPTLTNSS
GSK3β, sequence (P49841 whole entry): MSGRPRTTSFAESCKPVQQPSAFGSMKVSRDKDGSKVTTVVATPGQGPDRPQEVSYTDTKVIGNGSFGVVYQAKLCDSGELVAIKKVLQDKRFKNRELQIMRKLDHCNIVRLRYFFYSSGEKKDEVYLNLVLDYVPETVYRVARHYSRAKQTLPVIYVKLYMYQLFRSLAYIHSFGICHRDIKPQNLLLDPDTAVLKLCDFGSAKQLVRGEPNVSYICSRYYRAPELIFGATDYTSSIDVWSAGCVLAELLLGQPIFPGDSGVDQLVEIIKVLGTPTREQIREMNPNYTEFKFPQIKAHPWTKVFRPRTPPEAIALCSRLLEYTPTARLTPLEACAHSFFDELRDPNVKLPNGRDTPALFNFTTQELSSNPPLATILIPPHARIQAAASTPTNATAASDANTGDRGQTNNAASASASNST

Compound: O=C1NC(=O)[C@H](c2cn3c4c(cccc24)CCC3)[C@H]1c1c[nH]c2ccccc12 [compound 7, (+)-3S,4S-tivantinib]
IC50 for inhibition of GSK3α in vitro kinase activity (GSK3α): significantly weaker inhibitor
activity in (−)-tivantinib-sensitive cell lines (cellular viability) ([1]; A549 and H1648 cells, compared with (−)-tivantinib): substantially weaker activity
IC50 for inhibition of GSK3β in vitro kinase activity (GSK3β): significantly weaker inhibitor
activity against c-MET (c-MET [2]): inactive

Compound: COc1cc2nccc(Oc3ccc(NC(=O)C4(C(=O)Nc5ccc(F)cc5)CC4)cc3)c2cc1OC [cabozantinib]
effect on cellular viability across lung cancer cell line panel [3]: no significant effects

Compound: O=C1Nc2cc(Br)ccc2/C1=C1/Nc2ccccc2/C1=N\O [BIO]
apoptosis indicated by PARP-1 cleavage (A549 cells [4]): able to induce apoptosis in A549 cells, albeit slightly delayed
antiproliferative activity in A549 cells (A549 NSCLC cells): showed antiproliferative activity
c-MET levels upon treatment (c-MET [5]): decreased c-MET levels

Compound: OCCn1cc(-c2cnc3nnn(Cc4ccc5ncccc5c4)c3n2)cn1 [PF-04217903]
effect on cellular viability across lung cancer cell line panel [3]: no significant effects
activity in inhibition of cellular viability (dose-response) [1]: no measurable

Compound: [Cl-].[Li+] [LiCl]
antiproliferative activity in A549 cells (A549 NSCLC cells): showed antiproliferative activity
potency range of antiproliferative activity (A549 NSCLC cells): low millimolar activity

IC50 for inhibition of GSK3α in vitro kinase activity (GSK3α): upper nanomolar range
inhibition of c-MET autophosphorylation (c-MET [7]): essentially no effect
IC50 ([1]; read-out: IC50 for inhibition of cellular viability): ~500 nM
inhibition of c-MET (in vitro kinase) (c-MET [10]): only weakly inhibited
IC50 for inhibition of GSK3β in vitro kinase activity (GSK3β): upper nanomolar range
Compound: O=C1NC(=O)[C@@H](c2cn3c4c(cccc24)CCC3)[C@@H]1c1c[nH]c2ccccc12 [tivantinib]
effect on cellular viability across lung cancer cell line panel [3]: inhibited the viability of the majority of these
total β-catenin levels (β-catenin): increase in total β-catenin levels
cell cycle effect [6]: induced G1 cell cycle arrest
β-catenin stabilisation [6]: stabilized β-catenin
apoptosis indicated by PARP-1 cleavage (A549 cells [4]): induce apoptosis
cell cycle effect (A549 cells [8]): G2/M cell cycle arrest
inhibition of viability [9]: potently inhibited viability
c-MET levels upon treatment (c-MET [5]): decreased c-MET levels
inhibition of viability [11]: potently inhibited viability

inhibition of c-MET autophosphorylation (c-MET [7]): effectively inhibited
Compound: Cc1[nH]c(/C=C2\C(=O)Nc3ccc(S(=O)(=O)Cc4c(Cl)cccc4Cl)cc32)c(C)c1C(=O)N1CCC[C@@H]1CN1CCCC1 [PHA-665752]

Compound: C[C@@H](Oc1cc(-c2cnn(C3CCNCC3)c2)cnc1N)c1c(Cl)ccc(F)c1Cl [crizotinib]
effect on cellular viability across lung cancer cell line panel [3]: no significant effects
activity in inhibition of cellular viability (dose-response) [1]: only weak activity
